Measured values taken from the RNAGym collection of RNA variant scans (doi:10.1038/s41586-018-0170-7).

B1: tRNA (parent)
chain: GUUCCGUUGGCGUAAUGGUAACGCGUCUCCCUCCUAAGGAGAAGACUGCGGGUUCGAGUCCCGUACGGAACG

Variants of: B1
Assay: yeast fitness, log relative to wild type (ln ratio); higher = fitter; tRNA-Arg(CCU), competitive growth, 37 C, 1 M NaCl
Method in brief: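 Genotype fitness is expressed as the natural log of its generations over those of the wild type. Each pool of the tRNA-Arg(CCU) variant library, carried on a HIS3 centromeric plasmid in BY4742 lacking the chromosomal gene, came from one of two independent transformations and grew 4 generations in SC-HIS at 30 °C before ~6.5 generations (~26.5 h) in SC-HIS 1M NaCl at 37 °C. Generation numbers used OD-scaled log2 output/input frequencies from 125 bp paired-end Illumina sequencing, combined across replicates by inverse-variance weighting.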

Going from AGUCCAUUGGCGUAAUGGUAACGCGUCUCCCUCCUAAGGAGACGACUGCGGGUUCGAGUCCCGUACGGGAUG to AGUCCAUUGGCGUAAUGGUAACGCGUCUCCCUCCUAAGGAGACGAUUGCGGGUUCGAGUCCCGUACGGAGUG, the “yeast fitness (ln)” value rises from -0.506 to -0.202.

First: AGUCCGUUGGCGUAAUGGUAACGCGUCUCCCUCCUAAGGAGAAGAUUGCGGGUUCGAGUCCCGUAAGGAUCG
Second: AGUCCGUUGGCGUAAUGGUAACGCGUCUCCCUCCUAAGGAGAAGAUUGCGGGUUCGAGUCCCGUAAGGAGCG
The “yeast fitness (ln)” value of the first is higher: -0.109 for the first, -0.152 for the second.

Compared with AGUCCGUUGGCGUAAUGGUAACGCGUCUCCCUCCUAAGGAGAAGAUUGCGGGUUCGAGUCCCGUACGGAGUG, AGUCCGUUGGCGUAAUGGUAACGCGUCUCCCUCCUAAGGAGAAGAUUGCGGGUUCGAGUCCCGUACGGGAUG is higher in “yeast fitness (ln)” value: -0.166 for the first, -0.0958 for the second.

Going from AGUCCGUUGGCGUAAUGGUAACGCGUCUCCCUCCUAAGGAGAAGAUUGCGGGUUCGAGUCCCGUAAGGGGUG to AGUCCGUUGGCGUAAUGGUAACGCGUCUCCCUCCUAAGGAGAAGACUGCGGGUUCGAGUCCCGUAAGGAUCG, the “yeast fitness (ln)” value rises from -0.173 to -0.0922.

First: AGUCCGUUGGCGUAAUGGUAACGCGUCUCCCUCCUAAGGAGAAGACUGCGGGUUCGAGUCCCGUAAGGAGCG
Second: AGUCCGUUGGCGUAAUGGUAACGCGUCUCCCUCCUAAGGAGAAGAUUGCGGGUUCGAGUCCCGUACGGGUCG
The “yeast fitness (ln)” value of the first is higher: -0.114 for the first, -0.238 for the second.

First: AGUCCGUUGGCGUAAUGGUAACGCGUCUCCCUCCUAAGGAGAAGAUUGCGGGUUCGAGUCCCGUACGGGGCG
Second: AGUCCGUUGGCGUAAUGGUAACGCGUCUCCCUCCUAAGGAGAAGACUGCGGGUUCGAGUCCCGUAUGGAUCG
The “yeast fitness (ln)” value of the first is lower: -0.163 for the first, -0.131 for the second.

Compared with AGUCCGUUGGCGUAAUGGUAACGCGUCUCCCUCCUAAGGAGAAGACUGCGGGUUCGAGUCCCGUAUGGAGCG, AGUCCGUUGGCGUAAUGGUAACGCGUCUCCCUCCUAAGGAGAAGACUGCGGGUUCGAGUCCCGUAUGGGUUG is lower in “yeast fitness (ln)” value: -0.161 for the first, -0.435 for the second.

Compared with AGUCCGUUGGCGUAAUGGUAACGCGUCUCCCUCCUAAGGAGAAGAUUGCGGGUUCGAGUCCCGUAAGGAAUG, AGUCCGUUGGCGUAAUGGUAACGCGUCUCCCUCCUAAGGAGAAGAUUGCGGGUUCGAGUCCCGUACGGAUCG is lower in “yeast fitness (ln)” value: -0.0962 for the first, -0.115 for the second.

Going from AGUCCGUUGGCGUAAUGGUAACGCGUCUCCCUCCUAAGGAGAAGAUUGCGGGUUCGAGUCCCGUACGGAGCG to AGUCCGUUGGCGUAAUGGUAACGCGUCUCCCUCCUAAGGAGAAGAUUGCGGGUUCGAGUCCCGUACGGAACG, the “yeast fitness (ln)” value rises from -0.103 to -0.0473.

Compared with AGUCCGUUGGCGUAAUGGUAACGCGUCUCCCUCCUAAGGAGAAGAUUGCGGGUUCGAGUCCCGUACGGAUUG, AGUCCGUUGGCGUAAUGGUAACGCGUCUCCCUCCUAAGGAGAAGAUUGCGGGUUCGAGUCCCGUAUGGAGCG is lower in “yeast fitness (ln)” value: 0.00364 for the first, -0.148 for the second.

Compared with AGUCCGUUGGCGUAAUGGUAACGCGUCUCCCUCCUAAGGAGAAGAUUGCGGGUUCGAGUCCCGUAUGGAUCG, AGUCCGUUGGCGUAAUGGUAACGCGUCUCCCUCCUAAGGAGAAGACUGCGGGUUCGAGUCCCGUAAGGAACG is lower in “yeast fitness (ln)” value: -0.0831 for the first, -0.0852 for the second.

Going from AGUCCGUUGGCGUAAUGGUAACGCGUCUCCCUCCUAAGGAGAAGACUGCGGGUUCGAGUCCCGUAUGGAACG to AGUCCAUUGGCGUAAUGGUAACGCGUCUCCCUCCUAAGGAGACGACUGCGGGUUCGAGUCCCGUACGGGUUG, the “yeast fitness (ln)” value falls from -0.159 to -0.411.

Compared with AGUCCAUUGGCGUAAUGGUAACGCGUCUCCCUCCUAAGGAGACGACUGCGGGUUCGAGUCCCGUACGGAGUG, AGUCCGUUGGCGUAAUGGUAACGCGUCUCCCUCCUAAGGAGAAGACUGCGGGUUCGAGUCCCGUAAGGAGUG is higher in “yeast fitness (ln)” value: -0.224 for the first, -0.191 for the second.

Compared with AGUCCAUUGGCGUAAUGGUAACGCGUCUCCCUCCUAAGGAGACGAUUGCGGGUUCGAGUCCCGUACGGGGUG, AGUCCAUUGGCGUAAUGGUAACGCGUCUCCCUCCUAAGGAGACGACUGCGGGUUCGAGUCCCGUACGGGGUG is higher in “yeast fitness (ln)” value: -0.303 for the first, -0.29 for the second.

First: AGUCCGUUGGCGUAAUGGUAACGCGUCUCCCUCCUAAGGAGAAGACUGCGGGUUCGAGUCCCGUAUGGGAUG
Second: AGUCCGUUGGCGUAAUGGUAACGCGUCUCCCUCCUAAGGAGAAGAUUGCGGGUUCGAGUCCCGUAUGGGUCG
The “yeast fitness (ln)” value of the first is lower: -0.254 for the first, -0.128 for the second.

Going from AGUCCGUUGGCGUAAUGGUAACGCGUCUCCCUCCUAAGGAGAAGAUUGCGGGUUCGAGUCCCGUAUGGGGCG to AGUCCGUUGGCGUAAUGGUAACGCGUCUCCCUCCUAAGGAGAAGAUUGCGGGUUCGAGUCCCGUACGGGGUG, the “yeast fitness (ln)” value falls from -0.172 to -0.457.

Compared with AGUCCGUUGGCGUAAUGGUAACGCGUCUCCCUCCUAAGGAGAAGACUGCGGGUUCGAGUCCCGUAUGGAGUG, AGUCCAUUGGCGUAAUGGUAACGCGUCUCCCUCCUAAGGAGACGACUGCGGGUUCGAGUCCCGUACGGAUUG is lower in “yeast fitness (ln)” value: -0.187 for the first, -0.309 for the second.

First: AGUCCGUUGGCGUAAUGGUAACGCGUCUCCCUCCUAAGGAGAAGACUGCGGGUUCGAGUCCCGUACGGAAUG
Second: AGUCCAUUGGCGUAAUGGUAACGCGUCUCCCUCCUAAGGAGACGAUUGCGGGUUCGAGUCCCGUACGGAUUG
The “yeast fitness (ln)” value of the first is lower: -0.218 for the first, -0.14 for the second.

Going from AGUCCGUUGGCGUAAUGGUAACGCGUCUCCCUCCUAAGGAGAAGACUGCGGGUUCGAGUCCCGUAUGGAAUG to AGUCCGUUGGCGUAAUGGUAACGCGUCUCCCUCCUAAGGAGAAGAUUGCGGGUUCGAGUCCCGUAUGGAUUG, the “yeast fitness (ln)” value rises from -0.201 to -0.185.
